{
  "source": "ChEMBL document CHEMBL4270558",
  "about": "“Exploration of carboxy pyrazole derivatives: Synthesis, alkaline phosphatase, nucleotide pyrophosphatase/phosphodiesterase and nucleoside triphosphate diphosphohydrolase inhibition studies with potential anticancer profile” (Eur J Med Chem, 2018)",
  "data": [
    {"target": "T1, Ectonucleoside triphosphate diphosphohydrolase 8 (Rattus norvegicus) (UniProt Q5DRK1)", "T1 sequence (whole entry)": "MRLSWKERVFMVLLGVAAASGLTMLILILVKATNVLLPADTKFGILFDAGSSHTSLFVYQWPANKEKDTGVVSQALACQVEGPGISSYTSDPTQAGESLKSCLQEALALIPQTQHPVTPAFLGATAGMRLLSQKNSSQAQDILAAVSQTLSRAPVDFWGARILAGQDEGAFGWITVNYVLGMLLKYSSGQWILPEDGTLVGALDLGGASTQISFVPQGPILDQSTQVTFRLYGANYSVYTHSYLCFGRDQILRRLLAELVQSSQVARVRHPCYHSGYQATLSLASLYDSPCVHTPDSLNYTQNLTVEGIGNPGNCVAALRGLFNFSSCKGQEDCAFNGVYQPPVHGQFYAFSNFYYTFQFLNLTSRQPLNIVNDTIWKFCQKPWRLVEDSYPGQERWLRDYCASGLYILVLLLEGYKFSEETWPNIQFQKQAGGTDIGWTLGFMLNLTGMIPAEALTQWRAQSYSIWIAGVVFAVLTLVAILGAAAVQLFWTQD", "assay": "Inhibition of rat NTPDase8 using ATP as substrate preincubated for 10 mins followed by substrate addition measured after 10 mins by malachite green reagent-based assay", "parameters": "concentration or dose not given beside the values", "how_it_was_run": "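Rat NTPDase1, 2 or 3 from electroporated CHO cells. Final enzyme amounts: NTPDase1 0.99 μg, NTPDase2 1.21 μg, NTPDase3 1.04 μg, NTPDase8 1.85 μg. Buffer 50 mM Tris-HCl with 5 mM CaCl2, pH 7.4. Enzyme and compound held 10 min at 37 °C, then ATP (0.5 mM) added for 10 min at 37 °C. Malachite green added and absorbance read at 630 nm.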", "units": {"inhibition": "%"}, "values": [
      {"smiles": "Cc1nn(C(=O)c2ccncc2)c(C)c1Cl", "inhibition": 41.5},
      {"smiles": "Cc1nn(C(=O)c2ccc3ccccc3c2)c(C)c1Cl", "inhibition": 44.9},
      {"smiles": "Cc1ccc(C(=O)n2nc(C)c(Cl)c2C)cc1", "inhibition": 33.3},
      {"smiles": "Cc1cc(C)n(C(=O)c2ccc(Cl)cc2)n1", "inhibition": 25.7},
      {"smiles": "Cc1ccc(C(=O)n2[nH]c(C)cc2=O)cc1", "inhibition": 49.3},
      {"smiles": "Cc1cc(C)n(C(=O)c2ccccc2C)n1", "inhibition": 44.9},
      {"smiles": "Cc1ccc(Oc2c(C)nn(C(=O)c3ccc(Cl)cc3)c2C)cc1", "inhibition": 49.3},
      {"smiles": "Cc1ccccc1C(=O)n1nc(C)c(Cl)c1C", "inhibition": 44.7},
      {"smiles": "Cc1nn(C(=O)c2ccc(Cl)cc2)c(C)c1Cl", "inhibition": 29.9},
      {"smiles": "Cc1n[nH]c(C)c1Oc1ccc2ccccc2c1", "inhibition": 34.5},
      {"smiles": "Cc1cc(C)n(C(=O)c2ccncc2)n1", "inhibition": 23.9},
      {"smiles": "Cc1cccc(C(=O)n2nc(C)cc2C)c1", "inhibition": 33.8},
      {"smiles": "Cc1cc(=O)n(C(=O)c2ccc(N)cc2)[nH]1", "inhibition": 46.9},
      {"smiles": "Cc1ccc(Oc2c(C)nn(C(=O)c3ccc(N)cc3)c2C)cc1", "inhibition": 35.5},
      {"smiles": "Cc1nn(C(=O)[C@H](C)c2ccc(CC(C)C)cc2)c(C)c1Cl", "inhibition": 43},
      {"smiles": "Cc1nn(C(=O)c2ccc(N)cc2)c(C)c1Cl", "inhibition": 32.9},
      {"smiles": "Cc1cccc(C(=O)n2nc(C)c(Cl)c2C)c1", "inhibition": 46.6},
      {"smiles": "Cc1cc(C)n(C(=O)c2ccc3ccccc3c2)n1", "inhibition": 41.3},
      {"smiles": "Cc1nn(C(=O)/C=C/c2ccccc2)c(C)c1Cl", "inhibition": 32.6},
      {"smiles": "Cc1cc(C)n(C(=O)c2ccc(N)cc2)n1", "inhibition": 41.3}
    ]},
    {"species_on_record": "Homo sapiens", "assay": "Selectivity index, ratio of IC50 for human TNAP to IC50 for human IAP", "values": [
      {"smiles": "Cc1cc(C)n(C(=O)c2ccc(N)cc2)n1", "Ratio IC50": 9}
    ]}
  ]
}
